# MrgX1 agonist: agonists of human MrgX1 receptor. MrgX1-HEK293 cells, Fluo-4 calcium fluorescence, agonist mode; active compounds read high. 310,000 compounds, 0.44% hits. B-score at 10 µM;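 active = calcium response B-score plate-corrected fluorescence ratio at least 3 library SD, with starting fluorescence B-score inside 5 SD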
# Target sequence (Q96LB2 whole entry, looked up): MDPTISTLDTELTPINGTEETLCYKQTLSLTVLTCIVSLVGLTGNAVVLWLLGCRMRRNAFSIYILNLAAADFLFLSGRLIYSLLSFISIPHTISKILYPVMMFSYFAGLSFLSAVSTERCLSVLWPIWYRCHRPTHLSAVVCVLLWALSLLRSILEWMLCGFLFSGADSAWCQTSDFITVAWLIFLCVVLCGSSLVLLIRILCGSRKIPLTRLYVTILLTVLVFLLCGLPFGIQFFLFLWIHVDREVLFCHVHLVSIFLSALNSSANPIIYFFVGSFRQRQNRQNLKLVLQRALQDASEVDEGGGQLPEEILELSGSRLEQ
#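 Material: HEK293 cells stably expressing human MrgX1 receptor | Quantity: 15,000 cells per well | Times: Cells plated overnight, dye loaded 0.5 h 37 °C, 0.5 h room temperature | Measured by: Kinetic Fluo-4 NW fluorescence of intracellular calcium | Control set: Positive and negative controls per plate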
# RGS4 block: inhibitors of human RGS4; HEK293 M3R/RGS4 inducible, Fluo-4 calcium flux; active compounds read high; triggered by carbachol at its EC20; 310,000 compounds, 0.45% hits; B-score at 10 µM;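 active = B-score, a plate-corrected calcium signal, over three deviations above library mean, with baseline fluorescence within five deviations of library mean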;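 also: RGS4 expression induced by doxycycline in cells with stable M3 receptor; B-score is computed from the integrated fluorescence ratio over baseline after carbachol; higher B-score means a larger calcium signal and so more RGS4 inhibition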
# Target sequence (P49798 whole entry, looked up): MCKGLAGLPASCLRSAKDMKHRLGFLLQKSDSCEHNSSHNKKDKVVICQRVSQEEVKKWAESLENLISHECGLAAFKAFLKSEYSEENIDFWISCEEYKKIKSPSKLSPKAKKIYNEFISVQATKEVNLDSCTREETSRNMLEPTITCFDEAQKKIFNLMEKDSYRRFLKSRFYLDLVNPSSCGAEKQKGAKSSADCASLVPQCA
# MrgX1 antag: human MrgX1 receptor antagonism, primary screen. Q96LB2. MRGX1-HEK293 calcium flux, Fluo-4, BAM8-22 antagonism; active compounds read low. B-score at 10 µM. 310,000 compounds, 1.3% hits;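 active = calcium-response B-score plate-corrected more than 3 library SD below zero, starting fluorescence within 5 deviations, no agonist response on first addition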;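 also: peak minus trough fluorescence over baseline after final BAM8-22 challenge near maximal dose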
# RGS4 pot: RGS4 potentiation or activation; 310,000 compounds, 0.92% hits; HEK293 M3R/inducible RGS4, carbachol calcium flux Fluo4; active compounds read low; AID 463111; B-score at 10 µM;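 active = B-score of the integrated calcium signal more than 4 SD below the library mean, with starting fluorescence not abnormally high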;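 also: negative B-score means reduced calcium response which marks RGS4 activation or potentiation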
#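 System: HEK293 FlpIn-TREx cells, stable M3R, doxycycline-inducible RGS4. Timing: overnight RGS4 induction, 30 min dye load 37 °C, 20 min compound RT. Also added: carbachol, ECmax concentration. Measured by: Fluo4 fluorescence kinetic imaging of calcium. Evaluation: integrated calcium ratio converted to B score.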
# MrgX1 PAM: human MrgX1 positive allosteric modulation, primary screen; 310,000 compounds, 0.63% hits; Q96LB2; B-score at 10 µM; MrgX1-HEK293, Fluo-4 calcium flux, FDSS; active compounds read high;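 active = plate-corrected calcium response at least 3 library SD above typical, normal starting fluorescence, not activating the receptor alone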;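 also: compound read alongside a low EC10 to EC30 dose of BAM8-22 agonist; peak minus trough fluorescence over baseline measured at the second addition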
# MrgX1 ag reconf: reconfirmed activator of human MrgX1 receptor signaling. shares compounds with MrgX1 agonist. MrgX1-HEK293, Fluo-4 calcium fluorescence, FDSS. activation, % at 10 µM. 600 compounds, 78% hits. AID 602412;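 active = calcium signal rise, corrected for plate position, at least 3 library SD high, with starting brightness within 5 such deviations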
# HEK293 Ca flux: MrgX1 antagonist counter-screen hit in parental HEK293 cells; fluorescence ratio F(max-min)/F0 at 10 µM; Fluo-4 calcium fluorescence, FDSS; shares compounds with MrgX1 antag; AID 624111; 4,000 compounds, 2% hits;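 active = duplicate-averaged calcium fluorescence ratio at least three times the standard deviation of buffer wells, a nonspecific response in parental cells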
# HEK293 Ca counter: counter-screen for MrgX1 allosteric activators: effect in parental HEK293 cells; 4,000 compounds, 0.4% hits; parental HEK293 calcium flux, Fluo-4 fluorescence ratio; active compounds read high; AID 624114; fluorescence ratio F(max-min)/F0 at 10 µM; shares compounds with MrgX1 antag;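 active = calcium fluorescence ratio, averaged over duplicates, at least 3 SD of the buffer-well ratio, meaning a nonspecific response in receptor-free cells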;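 also: untransfected parental HEK293 lacking MrgX1 used as counterscreen for MrgX1 allosteric activators; fluorescence change taken during the second addition on a kinetic imager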
# HEK293 Ca cntr2: activity in parental HEK293 cells lacking MrgX1 receptor; shares compounds with MrgX1 antag; Fluo-4 calcium fluorescence (FDSS); active compounds read high; fluorescence ratio F(max-min)/F0 at 10 µM; 4,000 compounds, 8.7% hits;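 active = calcium fluorescence ratio at least three times the spread of buffer wells, meaning a non-specific response in parental cells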
# Active calls of the source: *; i = inactive; . = no result shown. Only some compounds are listed: those with a hit (about 3.5% of all), similar ones and a draw of the others.
SMILES,MrgX1 agonist,RGS4 block,MrgX1 antag,RGS4 pot,MrgX1 PAM,MrgX1 ag reconf,HEK293 Ca flux,HEK293 Ca counter,HEK293 Ca cntr2
O=C(c1ccc(CNS(=O)(=O)c2cccc(Cl)c2)cc1)N1CCCCC1,i,i,i,i,i,.,.,.,.
O=c1c2ccccc2nc(SCc2cccc(F)c2)n1C1CCCC1,28.8*,i,i,i,i,196.4%*,i,52.8*,i
NC(=O)CNc1n[nH]c(=S)[nH]c1=O,i,i,i,i,i,.,.,.,.
CCOc1cccc(CNCCO)c1OCc1ccc(Cl)cc1Cl,i,i,i,i,i,.,.,.,.
CN(C)c1ccc(/C=C/c2nc3ccccc3c(=O)[nH]2)cc1,26.7*,i,i,-7.05*,i,i,i,i,55.2*
Cc1nc(-c2cc(C#N)c(Sc3cccc(C(F)(F)F)c3)nc2C)cs1,i,i,i,i,i,.,.,.,.
Cc1ccc(-c2ccc(CCC(=O)O)n2-c2cccc(O)c2)cc1,27.6*,i,i,i,i,135.4%*,i,i,i
CC(C)c1ccc(NC(=S)NCCc2c[nH]c3ccccc23)cc1,i,i,i,i,i,.,.,.,.
CCCCC(=O)NC(=S)Nc1cccc(C(=O)O)c1,31.9*,i,i,i,i,i,i,i,i
COc1ccc2c(c1)CCCN2C(N)=Nc1ccc(Cl)cc1,32.9*,i,i,i,i,i,i,i,i
CC(C)N1CCN(Cc2ccc(-c3ccccc3)cc2)CC1CCO (stereo not given),i,i,i,i,i,.,.,.,.
Fc1ccc2[nH]c3c(NCc4ccccc4)ncnc3c2c1,38.3*,i,i,i,i,251.2%*,i,i,53.8*
COc1ccc(-c2csc(NC(=O)c3ccccc3C(=O)O)n2)cc1,i,i,i,i,i,.,.,.,.
CC(C)c1ccc(NC2(C#N)C(=O)Nc3ccccc32)cc1 (stereo not given),38.7*,i,i,i,i,191.4%*,i,i,49.3*
COc1ccnc(CSC(N)=Nc2ccc(F)cc2)c1,75.1*,i,i,i,i,383.3%*,i,i,75.4*
Cc1onc(-c2ccccc2)c1C(=O)NNC(=S)NC(=O)c1ccc2c(c1)OCO2,76.5*,i,i,i,i,412.2%*,i,i,104*
Oc1ccccc1-c1nnc2n1CCCCC2,26.9*,i,i,i,i,i,i,i,i
Cc1ccc(N2C(=O)CN(Cc3ccccc3)C2=S)cc1C,i,i,i,i,i,.,.,.,.
Cc1ccc(NC(=O)CNC(C)c2ccccc2)cc1 (stereo not given),i,i,i,i,i,.,.,.,.
O=[N+]([O-])c1ncccc1OCc1ccc(Br)cc1F,i,i,i,i,i,.,.,.,.
COc1ccc(C(=O)C(CCCCC(CN(C)C)C(=O)c2ccc(OC)cc2)CN(C)C)cc1 (stereo not given),i,i,i,i,i,.,.,.,.
Nc1ccc(NC(=O)c2ccco2)c(Cl)c1,i,i,i,i,i,.,.,.,.
CCn1c(=O)c([N+](=O)[O-])c(NCC(O)c2ccccc2)c2ccccc21 (stereo not given),i,i,i,i,i,.,.,.,.
CC(C)(C)NC(=S)NNC(=O)[C@H]1C[C@@H]1c1ccccc1,i,i,i,i,i,.,.,.,.
CC(C)/C=C1\CC/C(=C\c2ccc(N(C)C)cc2)C1=O,101*,i,i,i,i,i,0.0145*,i,141*
SMILES,MrgX1 agonist,RGS4 block,MrgX1 antag,RGS4 pot,MrgX1 PAM,MrgX1 ag reconf,HEK293 Ca flux,HEK293 Ca counter,HEK293 Ca cntr2
COc1cc(/C=N/NC(=O)Cn2ccc(C(F)(F)F)n2)cc(OC)c1OC,i,i,i,i,i,.,.,.,.
Cc1cc(C)n(-c2nc(C)nc(NCc3ccccc3)n2)n1,33.5*,i,i,i,i,129.9%*,i,i,i
COc1ccc(C(=O)NC(=S)NNC(=O)c2c(-c3ccccc3)noc2C)cc1OC,81.1*,i,i,i,i,222.2%*,i,i,51.5*
CCOC(=O)c1ccccc1-c1cn2cc(Cl)ccc2n1,29.9*,i,i,i,i,152.1%*,i,i,i
Cc1nc2scc(C)n2c(=O)c1S(=O)(=O)Nc1ccc(N2CCOCC2)cc1,i,i,i,i,i,.,.,.,.
CCCCNC(=O)CSc1cc(=O)n(C)c2ccccc12,i,i,i,i,i,.,.,.,.
O=C(CCCN1Cc2ccccc2C1)c1ccc(F)cc1,37.8*,i,i,i,i,145.1%*,i,i,i
O=C(Cc1cccc(C(F)(F)F)c1)N1CCCC1,i,i,i,i,i,.,.,.,.
O=C(NCCCNC(=O)c1cc(Cl)ccc1Cl)c1cnccn1,i,i,i,i,i,.,.,.,.
COc1ccc2c(c1OC)C(=O)N(c1cccc(NC(C)=O)c1)C2,26.9*,i,i,i,i,118.7%*,i,i,i
COc1cccc(N2CCN(C(=O)c3oc4ccccc4c3NC(=O)Cc3ccc(OC)c(OC)c3)CC2)c1,i,i,i,i,i,.,.,.,.
CN(C)CCCNC(=S)N1CCn2c(nc3ccccc32)C1,i,i,i,i,i,.,.,.,.
CCOC(=O)c1[nH]c2ccc(F)cc2c1N=C(C)N(CC)CC,50.1*,i,i,i,i,115.8%*,i,i,i
COc1ccc(CNC(=O)CCN2C(=O)c3ccccc3C2=O)cc1OC,i,i,i,i,i,.,.,.,.
Cc1[nH]nc(-c2ccc(O)cc2O)c1Oc1ccccc1,28.2*,i,i,i,i,179.3%*,i,i,i
Cc1ccc(C(=O)/C=C/c2ccc(Br)cc2)o1,i,i,i,i,i,.,.,.,.
CC(=O)c1cn(CC(=O)Nc2ccccc2Cl)c2ccccc12,i,i,i,i,i,.,.,.,.
Cc1ccc(-n2ncc3c(NCc4ccc5c(c4)OCO5)ncnc32)c(C)c1,32.2*,i,i,i,i,224.1%*,i,i,48.2*

# Screening results deposited in PubChem by Johns Hopkins Ion Channel Center.
